For 33 molecules, Reduction results are on record in ChEMBL document CHEMBL1121674, “Gastric antisecretory agents. 2. Antisecretory activity of 9-[(aminoalkyl)thio]-9H-xanthenes and 5-[(aminoalkyl)thio]-5H-[1]benzopyrano[2,3-b]pyridines” (1981).

Test [1] deals with Canis familiaris. Briefly: Percent reduction of histamine stimulated gastric acid secretion in adult mongrel dog after intravenous administration at 5 mg/kg. Type of test: functional, Canis lupus familiaris, Stomach. The essentials: (§1)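 Heidenhain-pouch mongrel dogs given histamine infusion at 0.4 (μg/kg)/min. Compound given iv 1 h after infusion start. 30-min collections, volume recorded and aliquot titrated for acid. AO = volume × acid concentration, summed for 3 h post-dose and divided by 3-h control AO from the same dog. % inhibition = 100 − percent of control. Usually one dog per compound.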

Test [2] concerns Rattus norvegicus. Briefly: Percent reduction of gastric acid secretion in pylorus ligated rat after intraperitoneal administration at 40 mg/kg. Type of test: functional, Stomach. An outline of the steps: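 Male Charles River CD outbred albino rats, 150-200 g, pylorus ligated; compound dissolved in 2.5% Tween 80 and given ip (0.5 mL/200 g) at ligation. Stomachs removed after 4 h. Gastric content volume recorded, acid titrated with 0.1 N NaOH to pH 7.0, AO in mequiv/4 h. Six rats per compound, eight controls; % inhibition = 100 − 100×(mean test AO/mean control AO); Student's t test.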

For test [3], the system named is Canis familiaris. Briefly: Percent reduction of histamine stimulated gastric acid secretion in adult mongrel dog after peroral administration of compound at 8 mg/kg. The test is classed as functional, Canis lupus familiaris, Stomach. Particulars: route oral. The essentials: (§2)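 Heidenhain-pouch mongrel dogs given histamine infusion at 0.4 (μg/kg)/min. Compound given orally by gavage 1 h after infusion start. 30-min secretions collected and titrated for acid. AO = volume × acid concentration, summed over 3 h after dosing and expressed against 3-h control AO in the same dog. % inhibition = 100 − percent of control. Usually a single dog.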

Test [4] concerns Canis familiaris. Description: Percent reduction of histamine stimulated gastric acid secretion in adult mongrel dog after peroral administration of compound at 8 mg/kg; Animal vomited upon compound administration. Type of test: functional, organism-based. Also on record: dose 8 mg/kg. Particulars: Canis lupus familiaris, Stomach. An outline of the steps: as §2
Test [5] concerns Canis familiaris. Briefly: Percent reduction of histamine stimulated gastric acid secretion in adult mongrel dog after intravenous administration of compound at 5 mg/kg; stimulated gastric acid secretion. Type of test: functional, organism-based. Also on record: dose 5 mg/kg. Particulars: Canis lupus familiaris, Stomach. An outline of the steps:
as §1

`Cc1ccc2c(c1)C(SCCN1CCCCC1)c1ccccc1O2.Cl` (stereo not drawn): the Reduction is on record as under 30% in test [1] and 88% in test [2].
In the case of `COc1ccc2c(c1)Oc1ccccc1C2SCCN1CCCCC1.Cl` (stereo not drawn), the Reduction was under 58% in test [1], under 30% in test [3] and 47% in test [2].
In the same order, the values of `Cl.c1ccc2c(c1)Oc1ccccc1C2SCCN1CCOCC1` are 56%, under 30% and 93%.
For `Cc1ccc2c(c1)C(SCCCN)c1ccccc1O2.Cl` (stereo not drawn), the Reduction in test [1] is recorded as 80%; in test [3], under 50%; in test [2], 100%.
`COc1ccc2c(c1)C(SCCN(C)C)c1ccccc1O2.Cl` (stereo not drawn): the Reduction in test [1] is listed as under 30%; in test [2], 63%.
For the molecule `COc1ccc2c(c1)Oc1ccccc1C2SCCN1CCOCC1.Cl` (stereo not drawn), the Reduction in test [1] is 77%; in test [3], under 30%; in test [2], 44%.
For `Cl.Clc1ccc2c(c1)Oc1ccccc1C2SCCN1CCCCC1` (stereo not drawn), the values for the Reduction in test [1] and in test [2] were under 30% and 80%, respectively.
In the case of `Cl.Clc1cccc2c1Oc1ccccc1C2SCCN1CCCCC1` (stereo not drawn), the Reduction in test [1] is recorded as 44%; in test [2], 87%.
For the molecule `Cl.NCCCSC1c2ccccc2Oc2ccc(Cl)cc21` (stereo not drawn), the Reduction turned out to be 39% in test [1] and 89% in test [2].
The matching figures for `Cl.NCCSC1c2ccccc2Oc2ncccc21` (stereo not drawn): under 30% and under 30%.
The matching figures for `Cl.c1ccc2c(c1)Oc1ncccc1C2SCCN1CCOCC1` (stereo not drawn): 66% and 64%.
Regarding `CN/C(=N\CCSCc1nc[nH]c1C)NC#N` [CIMETIDINE], the Reduction in test [1] was 84%; in test [3], 86%; in test [2] it was 74%.
On to `CN(C)CCSC1c2ccccc2Oc2ccccc21.Cl`, for which the Reduction in test [1] is under 30%; in test [2], 65%.
On to `Cc1cccc2c1Oc1ccccc1C2SCCN1CCCCC1.Cl` (stereo not drawn), for which the Reduction in test [1] is under 30%; in test [2], 85%.
On to `Cl.NCCCSC1c2ccccc2Oc2ccccc21`, for which the figures for the Reduction in test [1], in test [4] and in test [2] were 68%, “Animal vomited upon compound administration” and 44%, respectively.
With `CN(C)CCSC1c2ccccc2Oc2ncccc21.Cl` (stereo not drawn), the Reduction in test [1] is under 30%; in test [2], 79%.
Consider `Cl.c1ccc2c(c1)Oc1ccccc1C2SCCN1CCCCC1`, for which the Reduction in test [1] is under 30%; in test [2], 98%.
As to `Cc1cccc2c1Oc1ccccc1C2SCCN1CCOCC1.Cl` (stereo not drawn), the results for the Reduction in test [1] and in test [2] were under 30% and 71%, respectively.
For `Cl.c1ccc2c(c1)Oc1ncccc1C2SCCN1CCCCC1` (stereo not drawn), the Reduction is reported as 63% in test [1], under 30% in test [3] and 61% in test [2].
In the case of `Cc1cccc2c1Oc1ccccc1C2SCCCN.Cl` (stereo not drawn), the Reduction in test [1] is given as 87%; in test [4] it was “Animal vomited upon compound administration”; in test [2], 71%.
Turning to `COc1ccc2c(c1)C(SCCN1CCOCC1)c1ccccc1O2.Cl` (stereo not drawn), the Reduction result in test [5] is recorded as “stimulated gastric acid secretion”; in test [2] it was 94%.
With `Cl.NCCCSC1c2ccccc2Oc2c(Cl)cccc21` (stereo not drawn), the values for the Reduction in test [1] and in test [2] were 33% and 99%, respectively.
Regarding `Cc1ccc2c(c1)C(SCCN1CCOCC1)c1ccccc1O2.Cl` (stereo not drawn), the Reduction in test [1] was 50%; in test [2], 93%.
In the case of `Cl.Clc1cccc2c1Oc1ccccc1C2SCCN1CCOCC1` (stereo not drawn), the values for the Reduction in test [1] and in test [2] were 42% and 86%, respectively.
In the case of `Cl.c1ccc2c(c1)Oc1ccccc1C2SCCCN1CCCCC1`, the results for the Reduction in test [1] and in test [2] were 30% and 88%, respectively.
Molecule `Cl.c1ccc2c(c1)Oc1ncccc1C2SCCCN1CCOCC1` (stereo not drawn) showed a Reduction in test [2] of 62%.
With `Cl.NCCCSC1c2ccccc2Oc2cc(Cl)ccc21` (stereo not drawn), the Reduction in test [1] was under 30%; in test [2], 79%.
In the case of `Cl.NCCSC1c2ccccc2Oc2ccccc21`, the Reduction in test [1] was under 30%; in test [2], 35%.
In the case of `Cl.Clc1ccc2c(c1)Oc1ccccc1C2SCCN1CCOCC1` (stereo not drawn), the Reduction in test [1] turned out to be 39%; in test [2], 70%.
On to `COc1ccc2c(c1)C(SCCN1CCCCC1)c1ccccc1O2.Cl` (stereo not drawn), for which the Reduction in test [1] is recorded as under 30%; in test [2], 73%.
For `CN(C)CCSC1c2ccccc2Oc2ccc(Cl)cc21.Cl` (stereo not drawn), the Reduction in test [1] is recorded as under 30%; in test [2] it was 55%.
As to `Cl.c1ccc2c(c1)Oc1ccccc1C2SCCCN1CCOCC1`, the Reduction in test [1] is on record as 47%; in test [2], 98%.
With `Cl.NCCSC1c2ccccc2Oc2ccc(Cl)cc21` (stereo not drawn), the Reduction in test [1] is on record as under 30%; in test [2] it was 74%.
